The list is not random: actives were taken first. Their share in the collection is about 2.2%.
TRAIL sens C8: caspase-8 TRAIL sensitization; NB7+C8 cells + TRAIL, ATPlite viability luminescence; inhibition (viability loss, TRAIL sensitization), % at 10 µM; hit rate 1% among 360,000;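 active means compounds causing at least 50% loss of cell viability in the single-dose screen, relative to plate controls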
FLuc stim CS: affects firefly luciferase, flagging false hits in luciferase stimulation screens | AID 1027 | 200,000 tested, under 10 active | P08659 | activation factor at 10 µM | ATPlite luciferase biochemical, luminescence, 10 min; 0 = ATP-free wells, 1 = DMSO control;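 active means luciferase activation factor, scaled between plate controls, of at least 2 with compound at 10 µM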
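System: Luciferase/luciferin detection reagent, cell-free biochemical luciferase assay | Medium: PBS buffer for ATP | Dosing: Test compounds dosed from 2 mM stocks in 100% DMSO | Timing: 10 min at ambient temperature | Signal: Luminescence measurement of luciferase light output | Evaluation: Luciferase activation, seen as luminescence increase over controls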
PKD1 inh: inhibitors of human PKD1 kinase. Q15139. PKD1 kinase fluorescence polarization assay. inhibition, % (no concentration beside the values). hit rate 0.056% among 200,000; in the data active means inhibition above about 50%
Target sequence (Q15139 whole entry, looked up): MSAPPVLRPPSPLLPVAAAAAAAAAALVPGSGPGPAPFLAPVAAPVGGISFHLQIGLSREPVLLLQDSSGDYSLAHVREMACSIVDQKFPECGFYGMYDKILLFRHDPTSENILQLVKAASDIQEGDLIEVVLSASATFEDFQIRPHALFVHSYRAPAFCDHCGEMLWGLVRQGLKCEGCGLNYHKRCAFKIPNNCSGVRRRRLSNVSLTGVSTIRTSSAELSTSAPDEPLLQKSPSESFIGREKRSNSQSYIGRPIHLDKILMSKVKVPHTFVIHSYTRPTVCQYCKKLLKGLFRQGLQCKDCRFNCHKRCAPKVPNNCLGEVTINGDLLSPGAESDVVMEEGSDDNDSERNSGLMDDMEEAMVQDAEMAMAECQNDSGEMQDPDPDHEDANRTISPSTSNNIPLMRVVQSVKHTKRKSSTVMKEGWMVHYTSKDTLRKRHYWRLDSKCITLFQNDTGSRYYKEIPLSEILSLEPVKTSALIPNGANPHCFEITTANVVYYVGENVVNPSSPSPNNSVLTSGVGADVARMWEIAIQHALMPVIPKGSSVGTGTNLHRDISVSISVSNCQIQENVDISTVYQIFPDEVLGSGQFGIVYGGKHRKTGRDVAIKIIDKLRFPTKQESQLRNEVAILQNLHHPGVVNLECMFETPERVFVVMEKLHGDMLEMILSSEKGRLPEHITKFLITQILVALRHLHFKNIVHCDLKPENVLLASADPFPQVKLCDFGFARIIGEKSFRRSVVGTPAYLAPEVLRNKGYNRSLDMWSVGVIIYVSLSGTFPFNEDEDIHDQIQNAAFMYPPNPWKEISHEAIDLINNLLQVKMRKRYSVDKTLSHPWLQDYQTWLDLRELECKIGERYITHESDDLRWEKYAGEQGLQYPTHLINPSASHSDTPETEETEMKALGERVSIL
PPC-1+TRAIL kill: compounds killing PPC-1 cancer cells with TRAIL present (potentiator screen, no TRAIL-free arm); PPC-1 cells + TRAIL, ATPLite viability luminescence; cell killing (% activity), % at 4 µM or 5 µM; hit rate 0.41% among 220,000; AID 1443;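 active means cell killing above 50% in the first pass at 4 µM, then a duplicate retest at 5 µM averaging 50% or more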;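 further: plate controls were cells with TRAIL plus DMSO for no effect and medium-only wells lacking cells for full effect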
FLuc inh counter: Photinus pyralis luciferase inhibition counter-screen. AID 1006. hit rate 1.5% among 200,000. P08659. inhibition, % at 10 µM. ATPLite firefly luciferase biochemical luminescence, 10 min;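 active means inhibition above about 50% when tested at 10 µM, limit read from the data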
Wee1 stabilizer: human Wee1 degradation inhibition, primary screen; P30291; HeLa Luc-Wee1K328M stability, luciferase luminescence; 100% = proteasome inhibitor MG132 effect; AID 1321; hit rate 1.2% among 220,000; reporter increase, % at 5 µM;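 active means activation above the mean of all tested compounds plus 3 SD, set per screening run, cut at about 8.8% in these data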;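 further: cells exposed to compound for 20 h before luminescence read; 0% = DMSO alone and 100% = MG132 at 30 µM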
Active calls of the source: *; · = no result shown; ! = not confirmed by another sample.

SMILES	TRAIL sens C8	FLuc stim CS	PKD1 inh	PPC-1+TRAIL kill	FLuc inh counter	Wee1 stabilizer
O=c1cc(N2CCOCC2)c2ccccc2o1	-5.6	1.1	4.8	-16.6	-8.0	-1.5
CCN(CC)c1ccc(C(=C2C=CC(=[N+](CC)CC)C=C2)c2ccc(N(CC)CC)cc2)cc1	88.1*	·	·	·	·	·
COc1ccc(NS(=O)(=O)c2ccc(N/N=C(\C)c3ccncc3)c([N+](=O)[O-])c2)cc1	30.8	1	2.5	54.5*	0.7	-0.7
Cc1cc(NC(=O)CSc2nnc(-c3ccc4c(c3)OCCO4)o2)no1	48.9*	0.9	-1.5	45.3	11.7	-0.1
CC(C)(C)C1CCC(C(=O)OCC(=O)N2CCN(C(=O)c3ccco3)CC2)CC1 (configuration not stated)	5.3	1.1	3.2	-10.8	-8.1	3.6
O=C(NCCS(=O)(=O)NCc1ccccc1)c1ccc2c(c1)OCO2	2.0	·	·	·	·	·
CN(C)c1ccc(/C=C2\CCCc3c2nc2ccccc2c3C(=O)O)cc1	22.4	·	·	·	·	·
COc1ccc(-c2cc(C(=O)N3CCN(c4ccccc4)CC3)c3ccccc3n2)cc1	41.6	0.4	6.7	18.9	63.9*	4.8
COc1ccc(NC(=O)c2cc3ccc4c5ccccc5[nH]c4c3cc2O)cc1	5.8	·	·	-24.4	·	3.0
CC(NC(=O)C(C)N1CCN(Cc2ccccc2)CC1)c1ccc(F)cc1 (configuration not stated)	-4.5	·	·	·	·	·
O=c1c2ccccc2oc2ccc(NCCCn3ccnc3)cc12	50*	·	·	·	·	·
COc1ccc(CCNC(=O)CCNC(=O)N2CC(=O)Nc3ccccc32)cc1	-10.1	·	·	·	·	·
COc1ccc(C(c2nnnn2Cc2ccccc2)N2CCN(c3nc4ccccc4s3)CC2)cc1 (configuration not stated)	7.0	1.1	-8.7	-4.9	-14.6	0.6
c1ccc(COc2ccc(OCCCN3CCCC3)cc2)cc1	19.9	0.4	-4.1	49.2	58.5*	-1.8
O=C(Nc1cccnc1)c1ccc(-c2ccccc2)cc1	34.9	0.5	-2.1	41.2	51.2*	2.2
O=C(N/N=C\c1cccc(OC(=O)c2ccco2)c1)c1ccc2c(c1)OCO2	86.5*	0.3	0.6	53.4*	70.4*	-4.8
CCOc1ccccc1C(=O)Nc1nnc(SCC(=O)N2CCOCC2)s1	-1.9	0.9	-0.8	19.1	5.0	0.0
CCCC1=C(C(=O)OCC)C(c2cccs2)n2ncnc2N1 (configuration not stated)	10.2	·	·	-6.8	·	2.8
CCOC(=O)/C(C#N)=C/c1c[nH]c2ccccc12	-11.1	0.9	7.6	5.1	6.5	10.1*!
COCC(=O)n1nc(-c2ccccc2)nc1NCc1cccs1	10.3	1	-1.3	2.8	-2.9	13.6*
CCc1ccc2nc(N(CCCN(C)C)C(=O)c3ccc(C(=O)c4ccccc4)cc3)sc2c1	62.3*	·	·	·	·	·
COc1cc(C2C(C#N)=C(N)OC3=C2C(=O)CC(C)(C)C3)cc([N+](=O)[O-])c1O (configuration not stated)	-12.5	·	·	12.4	·	9.7*
CNS(=O)(=O)c1cccc(C(=O)OCC(=O)Nc2ccc(Cl)cc2F)c1	-18.6	·	·	6.1	·	9.8*
COCCN(C(=O)c1ccc(-c2ccc([N+](=O)[O-])cc2)o1)c1c(N)n(CC(C)C)c(=O)[nH]c1=O	15.2	·	·	·	·	·
COc1ccc(-c2ccc3ccccc3n2)cc1	57.5*	0.3	1.0	43.3	71.6*	5.5
SMILES	TRAIL sens C8	FLuc stim CS	PKD1 inh	PPC-1+TRAIL kill	FLuc inh counter	Wee1 stabilizer
COc1ccccc1OCCNC(=O)CCNS(=O)(=O)c1ccc(C)cc1	3.2	·	·	·	·	·
O=[N+]([O-])c1cc(Br)cc(C=Nc2ccc3c(c2)OCO3)c1O	5.9	·	·	9.8	·	9.7*
Cc1cccn2c(CNCCCn3ncc4ccccc43)c(C(=O)N3CCCCC3)nc12	-0.3	1	-4.1	-3.7	-3.2	10.4*
CCN1CCN(CCCNC(=O)c2ccc(/C=C3/Oc4ccccc4N(Cc4cccc(C)c4)C3=O)cc2)CC1	55.0*	·	·	·	·	·
Cc1cc(Cl)ccc1NC(=O)c1ccc2c(c1)OCO2	3.9	·	·	·	·	·
Nc1ccc2ccccc2c1N=Nc1ccccc1	0.3	·	·	·	·	·
CCC(=O)N(C1=C(NC(C)C)C(=O)c2ccccc2C1=O)C(C)C	12.9	1	-3.9	10.7	-2.5	2.8
COc1ccc(O)c(/C=N/Nc2nc(Nc3ccccc3)nc(-n3nc(C)cc3C)n2)c1	55.4*	0.9	-0.2	-7.4	5.8	0.6
Cc1cccc(NC2=C/C(=N/S(=O)(=O)c3cccs3)c3ccccc3C2=O)c1	95.4*	0.9	-0.7	51.2*	14.4	3.8
Clc1ccc(-c2cccc3nccn23)c(Cl)c1	1.4	·	·	·	·	·

Screens as filed in PubChem.
